Measured values taken from ChEMBL document CHEMBL4325919, “3,5-Disubstituted-indole-7-carboxamides as IKKβ Inhibitors: Optimization of Oral Activity via the C3 Substituent” (ACS Med Chem Lett, 2018).
pIC50: −log10 of the molar value. ≈ marks a conversion by molar mass, not a printed value.

Legend:
[1] = target: T1, Inhibitor of nuclear factor kappa-B kinase subunit beta (Homo sapiens, UniProt O14920); test: Inhibition of IKKbeta in human CD14-positive monocytes assessed as reduction in LPS-stimulated TNFalpha secretion preincubated for 30 mins followed by LPS stimulation and measured after 24 hrs by Alpha screen assay; type: cell-based
T1 sequence (O14920 whole entry): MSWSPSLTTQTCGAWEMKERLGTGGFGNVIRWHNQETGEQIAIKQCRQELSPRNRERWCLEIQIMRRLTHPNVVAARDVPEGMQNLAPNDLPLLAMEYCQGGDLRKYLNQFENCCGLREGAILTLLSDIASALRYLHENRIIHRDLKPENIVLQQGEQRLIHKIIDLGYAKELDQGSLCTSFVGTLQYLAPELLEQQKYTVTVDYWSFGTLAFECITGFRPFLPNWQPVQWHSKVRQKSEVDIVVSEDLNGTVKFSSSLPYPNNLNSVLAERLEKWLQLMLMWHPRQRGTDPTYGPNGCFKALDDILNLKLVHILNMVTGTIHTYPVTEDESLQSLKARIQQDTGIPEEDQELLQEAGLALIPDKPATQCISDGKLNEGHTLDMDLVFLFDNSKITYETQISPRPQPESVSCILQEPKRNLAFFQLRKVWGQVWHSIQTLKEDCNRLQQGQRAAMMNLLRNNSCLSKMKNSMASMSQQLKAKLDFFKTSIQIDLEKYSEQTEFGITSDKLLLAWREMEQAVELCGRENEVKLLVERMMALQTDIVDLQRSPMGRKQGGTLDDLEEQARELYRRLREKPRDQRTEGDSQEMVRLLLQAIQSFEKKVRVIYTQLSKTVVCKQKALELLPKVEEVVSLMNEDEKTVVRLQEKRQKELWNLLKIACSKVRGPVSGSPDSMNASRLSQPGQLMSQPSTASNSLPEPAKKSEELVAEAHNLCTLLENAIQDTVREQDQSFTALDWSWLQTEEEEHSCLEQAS

[2] = Volume of distribution at steady state in Sprague-Dawley rat at 2 mg/kg, po or 1 mg/kg, iv; type: ADME, organism-based; conditions: in vivo, read-out: Vdss
Summary of the method: (§1)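 Male Sprague Dawley rats, n=2 (n=3 for one compound). The i.v. leg used 5% DMSO with 20% Cavitron and the oral leg 5% DMSO with 6% Cavitron. Oral doses were 2 mg/kg, or 2.1 mg/kg where stated. The i.v. dose was 1 mg/kg. Clearance is plasma clearance.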

[3] = Half life in Sprague-Dawley rat at 2 mg/kg, po or 1 mg/kg, iv; type: ADME, organism-based; conditions: in vivo; summary of the method: as §1
[4] = AUC in Sprague-Dawley rat at 2 mg/kg, po; type: ADME, organism-based; conditions: in vivo; summary of the method: as §1
[5] = Plasma clearance in Sprague-Dawley rat at 2 mg/kg, po or 1 mg/kg, iv; type: ADME, organism-based; summary of the method: as §1
Rattus norvegicus [6] = test: Antiinflammatory activity in LPS-induced rat neutrophilia model assessed as inhibition of LPS-induced increase in neutrophils in bronchoalveolar lavage at 100 umol/kg, po administered 30 mins prior to 20 mins nebulized LPS challenge and measured after 4 hrs by diff quick staining based hemocytometric method relative to control; type: functional
[7] = Oral bioavailability in Sprague-Dawley rat at 2 mg/kg; type: ADME, organism-based; conditions: in vivo; summary of the method: as §1
[8] = Permeability of the compound by PAMPA; type: ADME; conditions: read-out: permeability
[9] = target: T1, Inhibitor of nuclear factor kappa-B kinase subunit beta; test: Inhibition of recombinant human C-terminal GST-tagged IKKbeta (1 to 737 residues) expressed in baculovirus expression system using GST-IkBalpha substrate measured after 30 mins by TR-FRET assay
Summary of the method: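 IKK pIC50 values are the mean of more than 2 determinations unless noted otherwise. Compounds were tested as racemic mixtures.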

[10] = Kinetic aqueous solubility of the compound by UV-HPLC analysis; type: physicochemical; conditions: buffer; read-out: Kinetic_solubility
Rattus norvegicus [11] = test: Antiinflammatory activity in LPS-induced rat neutrophilia model assessed as inhibition of LPS-induced increase in neutrophils in bronchoalveolar lavage at 50 umol/kg, po administered 30 mins prior to 20 mins nebulized LPS challenge and measured after 4 hrs by diff quick staining based hemocytometric method relative to control; type: functional
Canis familiaris = test: Anti-inflammatory activity in inhaled LPS-induced Beagle dog lung neutrophilia model assessed as inhibition of LPS-induced increase in neutrophils in bronchoalveolar lavage administered orally 30 mins prior to LPS instillation and measured after […] by diff quick staining based hemocytometric method; type: functional; conditions: Canis lupus familiaris, po
[12] = Volume of distribution at steady state in Beagle dog at 2.03 mg/kg, po or 1.11 mg/kg, iv; type: ADME, organism-based, Canis lupus familiaris; conditions: in vivo, read-out: Vdss
Summary of the method: (§2)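 Male Beagle dogs, n=3. Vehicles were 5% DMSO with 20% Cavitron for i.v. dosing at 1.11 mg/kg and 5% DMSO with 6% Cavitron for oral dosing at 2.03 mg/kg. Derived values were plasma clearance, steady-state volume of distribution, half-life and oral bioavailability.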

[13] = AUC in Beagle dog at 2.03 mg/kg, po; type: ADME, organism-based, Canis lupus familiaris; conditions: in vivo; summary of the method: as §2
[14] = Plasma clearance in Beagle dog at 2.03 mg/kg, po or 1.11 mg/kg, iv; type: ADME, organism-based, Canis lupus familiaris; summary of the method: as §2
[15] = Half life in Beagle dog at 2.03 mg/kg, po or 1.11 mg/kg, iv; type: ADME, organism-based, Canis lupus familiaris; conditions: in vivo; summary of the method: as §2
Rattus norvegicus [16] = test: Anti-inflammatory activity in LPS-induced Lewis rat inflammation model assessed as inhibition of LPS-induced TNFalpha secretion in blood administered orally 30 mins prior to LPS challenge and measured after 2 hrs by ELISA; type: functional; conditions: po
[17] = Kinetic aqueous solubility of the compound by chemiluminescent nitrogen detection assay; type: physicochemical; conditions: buffer; read-out: Kinetic_solubility
[18] = Oral bioavailability in Beagle dog at 2.03 mg/kg; type: ADME, organism-based, Canis lupus familiaris; conditions: in vivo; summary of the method: as §2

SMILES | pIC50 [1] | Vd [2] [L/kg] | half-life [3] [h] | AUC [4] [ng·h/mL] | clearance [5] [mL/min/kg] | bioavailability [7] [%] | Papp [8] [×10⁻⁶ cm/s] | pIC50 [9] | solubility kinetic [10] [µM] | also measured
CCS(=O)(=O)N1CCC(c2c[nH]c3c(C(N)=O)cc(-c4ccccc4)cc23)CC1 | 6.72 | 1 | 1.15 | 1220 | 16 | 58 | 25 |  |  | inhibition in vivo at 100 µmol/kg (Rattus norvegicus [6]): 30%
CC(=O)CCc1c[nH]c2c(C(N)=O)cc(-c3ccccc3)cc12 |  |  |  |  |  |  |  | 6.90 |  | 
NC(=O)c1cc(-c2ccccc2)cc2c(C3CCN(S(=O)(=O)CCCN4CCCC4)CC3)c[nH]c12 | 7.30 | 1 | 4.6 | 998 | 4 | 12 | 16 | 8.00 | 185 (≈ 91.5 µg/mL) | 
NC(=O)c1cc(-c2ccccc2)cc2c([C@@H]3C[C@H]4CC[C@@H](C3)S4(=O)=O)c[nH]c12 |  |  |  |  |  |  |  | 7.10 |  | 
NC(=O)c1cc(-c2ccccc2)cc2c(C3CCC(=O)CC3)c[nH]c12 |  |  |  |  |  |  |  | 6.30 |  | 
NC(=O)c1cc(-c2ccccc2)cc2c(C3CCC(=O)N3)c[nH]c12 (centres undefined) |  |  |  |  |  |  |  | 7.40 |  | 
NCCS(=O)(=O)N1CCC(c2c[nH]c3c(C(N)=O)cc(-c4ccccc4)cc23)CC1 | 6.85 | 3 | 4.43 | 48 | 14 | 3 | 0.3 | 8.10 | 33 (≈ 14.1 µg/mL) | 
NC(=O)c1cc(-c2ccccc2)cc2c(C3CCN(S(=O)(=O)CCCN4CCCCC4)CC3)c[nH]c12 |  |  |  |  |  |  | 24 | 8.10 | 162 (≈ 82.4 µg/mL) | 
NC(=O)c1cc(-c2ccccc2)cc2c(C3CCN(S(=O)(=O)CCCN4CCOCC4)CC3)c[nH]c12 | 6.70 | 0.43 | 1.18 | 2030 | 8.9 | 53 | 31.8 | 7.50 | 36 (≈ 18.4 µg/mL) | inhibition in vivo at 50 µmol/kg (Rattus norvegicus [11]): 30%
NC(=O)c1cc(-c2ccccc2)cc2c(C3CCC(=O)C3)c[nH]c12 (centres undefined) |  |  |  |  |  |  |  | 7.10 |  | 
NC(=O)c1cc(-c2ccccc2)cc2c(C3CCN(S(=O)(=O)CCN4CCOCC4)CC3)c[nH]c12 |  |  |  |  |  |  | 31 | 8.10 | 41 (≈ 20.4 µg/mL) | 
NC(=O)c1cc(-c2ccccc2)cc2c(C3CCN(S(=O)(=O)CCCNC4CCCC4)CC3)c[nH]c12 |  |  |  |  |  |  | 14 | 7.70 | 85 (≈ 43.2 µg/mL) | 
NC(=O)c1cc(-c2ccccc2)cc2c(C3CCN(S(=O)(=O)CCCN4CCCCCC4)CC3)c[nH]c12 |  |  |  |  |  |  | 29 | 8.20 | 93 (≈ 48.6 µg/mL) | 
NC(=O)c1cc(-c2ccccc2)cc2c([C@H]3C[C@H]4CC[C@@H](C3)S4(=O)=O)c[nH]c12 |  |  |  |  |  |  |  | 7.40 |  | 
CCN(CC)CCCS(=O)(=O)N1CCC(c2c[nH]c3c(C(N)=O)cc(-c4ccccc4)cc23)CC1 | 6.72 |  |  |  |  |  | 20 | 7.80 | 173 (≈ 85.9 µg/mL) | 
NC(=O)c1cc(-c2ccccc2)cc2c(C3CCCC(=O)C3)c[nH]c12 (centres undefined) |  |  |  |  |  |  |  | 7.10 |  | 
CS(=O)(=O)CCc1c[nH]c2c(C(N)=O)cc(-c3ccccc3)cc12 |  |  |  |  |  |  |  | 7.20 |  | 
CC1(C)CC(c2c[nH]c3c(C(N)=O)cc(-c4ccccc4)cc23)NC1=O (centres undefined) |  |  |  |  |  |  |  | 7.70 |  | 
CC1(C)CC(=O)NC1c1c[nH]c2c(C(N)=O)cc(-c3ccccc3)cc12 (centres undefined) |  |  |  |  |  |  |  | 6.70 |  | 
CN1C(=O)CCC1c1c[nH]c2c(C(N)=O)cc(-c3ccccc3)cc12 (centres undefined) |  |  |  |  |  |  |  | 6.30 |  | 
NC(=O)c1cc(-c2ccc(F)cc2)cc2c(C3CCS(=O)(=O)CC3)c[nH]c12 | 6.09 to 7.30 | 3.7 | 2.2 | 1270 | 23.5 | 47.4 | 28 | 7.90 |  | 
CC1(C)C[C@H](c2c[nH]c3c(C(N)=O)cc(-c4ccc(F)cc4)cc23)CCS1(=O)=O | 6.89 | 4.7 | 4.5 | 1960 | 13.2 | 94.1 | 28.3 | 8.10 |  | ED50 (Canis familiaris): 1.8 µmol/kg; Vd [12]: 2.87 L/kg; AUC [13]: 8200 ng·h/mL; clearance [14]: 1.86 mL/min/kg; half-life [15]: 20.9 h; ED50 (Rattus norvegicus [16]): 21.7 µmol/kg; solubility kinetic [17]: 32 µM (≈ 13.3 µg/mL); bioavailability [18]: 65.3%
NC(=O)c1cc(-c2ccccc2)cc2c(C3CCS(=O)(=O)C3)c[nH]c12 (centres undefined) |  |  |  |  |  |  |  | 7.00 |  | 
CC1(C)CC(c2c[nH]c3c(C(N)=O)cc(-c4ccccc4)cc23)CCS1(=O)=O (centres undefined) | 6.96 | 7.2 | 2.34 | 1430 | 51.1 | 115 | 33 | 8.10 |  | solubility kinetic [17]: 39 µM (≈ 15.5 µg/mL)
NC(=O)c1cc(-c2ccccc2)cc2c(C3CCCS(=O)(=O)C3)c[nH]c12 (centres undefined) |  |  |  |  |  |  |  | 6.80 |  | 
NC(=O)c1cc(-c2ccccc2)cc2c(C3CCS(=O)(=O)CC3)c[nH]c12 | 7.10 | 2.8 | 1.58 | 904 | 35 | 97 | 27.7 | 8.00 | 130 (≈ 47.9 µg/mL) | ED50 (Canis familiaris): 2.9 µmol/kg; Vd [12]: 1.54 L/kg; AUC [13]: 753 ng·h/mL; clearance [14]: 23.6 mL/min/kg; half-life [15]: 0.949 h; ED50 (Rattus norvegicus [16]): 7.6 µmol/kg; bioavailability [18]: 52.6%
